# Test results: ChEMBL document CHEMBL1153063 (Bioorg Med Chem Lett, 2009)
# Experiments:
# [1] = biological target: Neuronal acetylcholine receptor subunit alpha-7 (Rattus norvegicus, UniProt Q05941); experiment: Displacement of [125I]BTX from rat alpha7 nAChR expressed in rat GH4C1 cells; format: cell-based, GH4-C1
# How it was run: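 GH₄C₁ cell binding with [¹²⁵I]-BTX; six-point dose–response curve in triplicate, values averaged.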
# [2] = biological target: Neuronal acetylcholine receptor subunit alpha-7 (Rattus norvegicus) (UniProt Q05941); experiment: Agonist activity at rat alpha7 nAChR expressed in Xenopus oocytes at 32 uM by two-electrode voltage clamp technique relative to nicotine; format: functional, cell-based; conditions: Oocyte
# How it was run: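 Rat alpha7 nAChR cRNA (10–50 ng) injected into Xenopus oocytes defolliculated with collagenase (1.3 mg/mL, 3 h); oocytes kept in Barth's saline up to 2 weeks. Test compounds applied at 32 µM.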
# [3] = biological target: Neuronal acetylcholine receptor; alpha4/beta2 (Rattus norvegicus, UniProt P09483+P12390); experiment: Displacement of L-[3H]Nicotine from alpha4beta2 nAChR in rat brain homogenate by rapid filtration method; format: tissue-based
# [4] = biological target: Neuronal acetylcholine receptor subunit alpha-3 (Homo sapiens, UniProt P32297); experiment: Displacement of [3H]epibatidine from alpha3 nAChR in human IMR32 cells; format: cell-based, IMR-32
# How it was run: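 IMR32 cell binding with [³H]-epibatidine; six-point dose–response curve in triplicate, values averaged.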
# [5] = Octanol-aqueous buffer partition coefficient, log D at pH 7.4; format: physicochemical
# [6] = Ratio of drug level in brain to plasma in Sprague-Dawley rat at 5 mg/kg, sc after 1 hr; format: ADME, organism-based; design: dose 5 mg/kg, route subcutaneous
# How it was run: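 Male Sprague-Dawley rats (n = 3) received a single subcutaneous dose of 5 mg/kg. Brain, plasma and CSF drug levels were assessed 1 h post dose, and the brain level was expressed relative to the plasma level.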
# [7] = biological target: T1, 5-hydroxytryptamine receptor 3A (Homo sapiens, UniProt P46098); experiment: Displacement of [3H]LY278584 from human 5HT3 receptor expressed in HEK293 cells; format: cell-based
# T1 sequence (P46098 whole entry): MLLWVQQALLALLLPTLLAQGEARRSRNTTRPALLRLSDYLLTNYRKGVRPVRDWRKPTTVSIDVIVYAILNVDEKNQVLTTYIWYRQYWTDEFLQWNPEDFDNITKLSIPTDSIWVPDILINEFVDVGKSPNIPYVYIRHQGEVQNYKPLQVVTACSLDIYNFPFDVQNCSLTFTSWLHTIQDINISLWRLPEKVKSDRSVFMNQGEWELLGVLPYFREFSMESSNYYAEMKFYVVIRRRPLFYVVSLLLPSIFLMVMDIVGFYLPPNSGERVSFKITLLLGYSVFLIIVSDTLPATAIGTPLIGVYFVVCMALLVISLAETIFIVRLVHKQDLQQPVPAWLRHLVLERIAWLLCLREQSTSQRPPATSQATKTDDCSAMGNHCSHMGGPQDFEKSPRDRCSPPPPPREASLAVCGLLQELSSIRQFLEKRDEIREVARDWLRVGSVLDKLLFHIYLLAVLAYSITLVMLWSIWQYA
# How it was run: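 HEK293 cells expressing human 5-HT₃; [³H]-LY278584 binding, six-point dose–response curve in triplicate, values averaged.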
# [8] = Intrinsic clearance in human liver microsomes at 1 uM at pH 7.4 after 30 mins; format: ADME, Microsome
# How it was run: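 Pooled liver microsomes in phosphate buffer pH 7.4, 1 μM substrate; sampled at 30 min.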
# [9] = Aqueous solubility of the compound; format: physicochemical; conditions: buffer
# [10] = Drug concentration in Sprague-Dawley rat brain at 5 mg/kg, sc after 1 hr; format: ADME, organism-based; design: dose 5 mg/kg, route subcutaneous; conditions: read-out: Drug uptake
# How it was run: (§1)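 Male Sprague-Dawley rats (n = 3) given 5 mg/kg s.c.; brain, plasma and CSF levels assessed 1 h post dose.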
# [11] = Plasma concentration in Sprague-Dawley rat at 5 mg/kg, sc after 1 hr; format: ADME, organism-based; design: dose 5 mg/kg, route subcutaneous; how it was run: as §1
# hERG (KCNH2) = hERG (KCNH2) (Homo sapiens, UniProt Q12809); experiment: Displacement of [3H]dofetilide from human ERG expressed in HEK293 cells at 10 uM; format: cell-based; conditions: HEK293 cells expressing human ERG, probe [3H]dofetilide
# How it was run: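 Binding of [³H]dofetilide to hERG stably expressed in HEK293 cells; reported as percent inhibition of binding.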
# [12] = Drug concentration in Sprague-Dawley rat CSF at 5 mg/kg, sc after 1 hr; format: ADME, organism-based, Cerebrospinal fluid; design: dose 5 mg/kg, route subcutaneous; conditions: read-out: Drug uptake; how it was run: as §1
# Sequence of Neuronal acetylcholine receptor; alpha4/beta2 (P09483 whole entry): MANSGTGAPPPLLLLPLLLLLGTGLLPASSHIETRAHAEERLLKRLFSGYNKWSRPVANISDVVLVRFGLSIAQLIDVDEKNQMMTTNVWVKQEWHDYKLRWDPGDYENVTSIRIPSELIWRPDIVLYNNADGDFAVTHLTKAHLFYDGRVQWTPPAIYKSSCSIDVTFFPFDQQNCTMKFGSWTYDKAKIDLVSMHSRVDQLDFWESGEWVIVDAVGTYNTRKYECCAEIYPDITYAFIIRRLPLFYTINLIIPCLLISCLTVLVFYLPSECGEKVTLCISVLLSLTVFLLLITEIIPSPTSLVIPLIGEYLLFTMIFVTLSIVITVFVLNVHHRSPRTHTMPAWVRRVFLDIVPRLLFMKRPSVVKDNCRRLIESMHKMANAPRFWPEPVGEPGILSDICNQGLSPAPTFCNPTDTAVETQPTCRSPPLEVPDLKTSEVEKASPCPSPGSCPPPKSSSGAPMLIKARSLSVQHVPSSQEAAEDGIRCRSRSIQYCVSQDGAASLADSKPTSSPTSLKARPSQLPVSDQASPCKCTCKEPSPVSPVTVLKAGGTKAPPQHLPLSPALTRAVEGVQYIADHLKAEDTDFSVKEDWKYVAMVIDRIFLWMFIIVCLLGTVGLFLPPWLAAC
# Sequence of Neuronal acetylcholine receptor; alpha4/beta2 (P12390 whole entry): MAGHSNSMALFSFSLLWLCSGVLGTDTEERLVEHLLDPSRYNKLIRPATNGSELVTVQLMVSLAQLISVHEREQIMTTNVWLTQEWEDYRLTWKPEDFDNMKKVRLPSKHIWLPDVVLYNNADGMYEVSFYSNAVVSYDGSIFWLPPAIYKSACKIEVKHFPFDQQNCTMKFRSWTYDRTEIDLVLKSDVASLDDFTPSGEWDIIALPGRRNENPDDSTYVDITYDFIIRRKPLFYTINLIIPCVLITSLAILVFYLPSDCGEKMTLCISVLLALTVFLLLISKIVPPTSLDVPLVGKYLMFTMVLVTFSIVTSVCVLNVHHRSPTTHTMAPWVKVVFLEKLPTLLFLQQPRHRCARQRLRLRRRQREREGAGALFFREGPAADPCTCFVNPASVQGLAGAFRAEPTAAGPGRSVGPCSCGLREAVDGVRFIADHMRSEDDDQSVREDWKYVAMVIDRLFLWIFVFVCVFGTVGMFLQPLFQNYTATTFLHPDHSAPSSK
# Sequence of Neuronal acetylcholine receptor subunit alpha-3 (P32297 whole entry): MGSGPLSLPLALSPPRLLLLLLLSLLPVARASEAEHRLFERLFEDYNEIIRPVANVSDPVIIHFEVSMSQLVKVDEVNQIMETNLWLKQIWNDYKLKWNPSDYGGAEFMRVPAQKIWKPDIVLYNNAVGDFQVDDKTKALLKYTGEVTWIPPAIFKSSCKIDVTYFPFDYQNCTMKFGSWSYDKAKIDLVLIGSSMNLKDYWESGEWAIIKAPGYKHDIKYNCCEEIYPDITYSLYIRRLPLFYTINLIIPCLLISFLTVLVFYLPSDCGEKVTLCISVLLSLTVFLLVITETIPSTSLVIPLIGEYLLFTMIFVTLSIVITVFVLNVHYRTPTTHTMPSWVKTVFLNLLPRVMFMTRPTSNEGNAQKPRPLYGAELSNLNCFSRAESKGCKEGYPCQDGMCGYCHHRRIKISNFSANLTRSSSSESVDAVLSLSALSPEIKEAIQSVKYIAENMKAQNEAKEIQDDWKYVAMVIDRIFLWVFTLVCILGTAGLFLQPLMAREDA
# Sequence of Neuronal acetylcholine receptor subunit alpha-7 (Q05941 whole entry): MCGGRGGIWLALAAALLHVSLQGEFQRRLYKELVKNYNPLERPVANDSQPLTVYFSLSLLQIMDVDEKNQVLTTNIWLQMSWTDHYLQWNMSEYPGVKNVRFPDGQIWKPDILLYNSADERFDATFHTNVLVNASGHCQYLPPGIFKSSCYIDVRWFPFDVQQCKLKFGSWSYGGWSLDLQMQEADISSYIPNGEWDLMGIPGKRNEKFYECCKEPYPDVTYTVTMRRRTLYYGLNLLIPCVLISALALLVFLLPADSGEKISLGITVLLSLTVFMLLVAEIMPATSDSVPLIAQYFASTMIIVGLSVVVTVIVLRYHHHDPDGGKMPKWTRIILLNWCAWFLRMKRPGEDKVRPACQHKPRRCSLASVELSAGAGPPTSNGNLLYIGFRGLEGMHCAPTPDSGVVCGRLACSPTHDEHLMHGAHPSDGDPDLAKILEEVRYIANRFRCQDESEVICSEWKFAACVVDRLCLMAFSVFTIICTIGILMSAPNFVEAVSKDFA
# Sequence of Neuronal acetylcholine receptor subunit alpha-7 (Rattus norvegicus) (Q05941 whole entry): as above
# Sequence of hERG (KCNH2) (Q12809 whole entry): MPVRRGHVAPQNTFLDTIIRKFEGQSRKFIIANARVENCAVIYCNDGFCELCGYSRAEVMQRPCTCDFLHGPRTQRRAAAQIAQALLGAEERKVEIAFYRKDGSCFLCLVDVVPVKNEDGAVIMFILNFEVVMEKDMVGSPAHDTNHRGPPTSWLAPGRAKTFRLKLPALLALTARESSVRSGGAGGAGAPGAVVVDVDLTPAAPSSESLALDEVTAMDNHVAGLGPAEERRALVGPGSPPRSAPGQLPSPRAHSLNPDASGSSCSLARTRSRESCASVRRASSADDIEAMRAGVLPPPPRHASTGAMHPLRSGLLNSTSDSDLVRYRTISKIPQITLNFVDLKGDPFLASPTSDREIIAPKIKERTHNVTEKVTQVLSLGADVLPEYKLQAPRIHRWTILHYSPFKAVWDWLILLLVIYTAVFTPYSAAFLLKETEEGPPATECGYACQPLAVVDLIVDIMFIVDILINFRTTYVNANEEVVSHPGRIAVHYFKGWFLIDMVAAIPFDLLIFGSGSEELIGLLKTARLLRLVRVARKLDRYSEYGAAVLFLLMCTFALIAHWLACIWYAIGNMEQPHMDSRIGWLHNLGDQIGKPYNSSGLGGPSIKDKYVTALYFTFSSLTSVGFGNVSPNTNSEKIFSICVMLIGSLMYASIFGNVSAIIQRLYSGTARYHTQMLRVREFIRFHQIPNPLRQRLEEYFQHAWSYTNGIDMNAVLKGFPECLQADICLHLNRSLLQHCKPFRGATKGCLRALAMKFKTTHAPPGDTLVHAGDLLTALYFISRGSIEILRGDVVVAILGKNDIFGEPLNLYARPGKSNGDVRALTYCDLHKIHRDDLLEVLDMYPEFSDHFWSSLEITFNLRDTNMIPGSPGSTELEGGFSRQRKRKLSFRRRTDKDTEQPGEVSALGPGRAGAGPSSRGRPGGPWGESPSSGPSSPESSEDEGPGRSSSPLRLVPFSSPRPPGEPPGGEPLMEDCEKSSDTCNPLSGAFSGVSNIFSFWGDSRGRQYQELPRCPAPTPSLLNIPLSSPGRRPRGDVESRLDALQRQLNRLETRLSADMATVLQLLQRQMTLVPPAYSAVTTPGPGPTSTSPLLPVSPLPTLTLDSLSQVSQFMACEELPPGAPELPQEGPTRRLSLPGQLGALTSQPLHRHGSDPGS
Compound,Ki [1] [nM],Activity [2] [%],IC50 [3] [nM],also measured
O=C(Nc1ccc(Br)cc1)N1CCN2CCC1CC2,328,–,–,–
O=C(Oc1ccc(-c2cccnc2)cc1)N1CCN2CCC1CC2,203,189,> 5000,–
O=C(c1ccccc1)c1cc(OC(=O)N2CCN3CCC2CC3)ccc1Br,16,201,2040,IC50 [4]: 1390 nM
C[C@@H]1CN(C(=O)Oc2ccc(Br)cc2)[C@@H](C)CN1,> 5000,–,–,–
O=C(Oc1cccc(Br)c1)N1CCN2CCC1CC2,9.5,70,–,–
O=C(Oc1cccc(Cl)c1)N1CCN2CCC1CC2,32,77,3500,–
CN1CCCN(C(=O)Oc2ccc(Br)cc2)CC1,> 5710,10,–,–
O=S(=O)(c1ccc(Br)cc1)N1CCN2CCC1CC2,> 4720,–,–,–
O=C(Oc1ccccc1Cl)N1CCN2CCC1CC2,868,–,–,–
O=C(Oc1cccc(Oc2ccccc2)c1)N1CCN2CCC1CC2,13,40,–,–
O=C(Oc1ccc(Cl)c(F)c1)N1CCN2CCC1CC2,86,110,6980,IC50 [4]: 9960 nM
O=C(c1ccccc1)c1cccc(OC(=O)N2CCN3CCC2CC3)c1,11,98,2610,–
O=C(Oc1ccc(Cl)c(Cl)c1)N1CCN2CCC1CC2,31,195,–,–
COc1cccc(OC(=O)N2CCN3CCC2CC3)c1,79,26,–,–
Cc1cccc(OC(=O)N2CCN3CCC2CC3)c1,25,46,–,–
COc1ccc(OC(=O)N2CCN3CCC2CC3)cc1,201,126,–,–
O=C(Nc1ccc(Br)cc1)OC1CN2CCC1C2 (configuration not stated) [QUINUCLIDINE CARBAMATE],–,90,–,–
O=c1c(Br)ccc2n1C[C@@H]1CNC[C@H]2C1,–,–,–,IC50 [4]: 15.6 nM
O=C(Cc1ccc(Br)cc1)N1CCN2CCC1CC2,> 5000,1.7,–,–
O=C(Oc1ccc(Cl)cc1)N1CCN2CCC1CC2,79,145,> 5000,IC50 [4]: > 5000 nM
O=C(Oc1ccc2ccccc2c1)N1CCN2CCC1CC2,23,175,9880,logD [5]: 2.3; Kp at 1 h [6]: 11.6; IC50 [7]: > 3160 nM; CLint scaled at 1 µM [8]: 12 mL/min/kg; solubility [9]: > 65 µg/mL; concentration at 1 h [10]: 5290 ng/g; IC50 [4]: 4910 nM; concentration at 1 h [11]: 463 ng/mL; inhibition at 10 µM (hERG (KCNH2)): 8%; concentration at 1 h [12]: 343 nM

Compound,Ki [1] [nM],Activity [2] [%],IC50 [3] [nM],also measured
C[C@@H]1CN(C(=O)Oc2ccc(Br)cc2)C[C@H](C)N1,> 5000,< 0.1,–,–
Cc1ccc(OC(=O)N2CCN3CCC2CC3)cc1,178,202,–,–
O=C(Oc1cccc(F)c1)N1CCN2CCC1CC2,35,47,1060,–
O=C(Oc1ccc(Oc2ccccc2)cc1)N1CCN2CCC1CC2,212,241,–,–
O=C(OCc1ccccc1)N1CCN2CCC1CC2,3350,–,–,–
O=C(Oc1ccc(Br)cc1)N1CCN2CCC(CC2)C1,763,–,> 10000,–
O=C(c1ccccc1)c1ccc(OC(=O)N2CCN3CCC2CC3)cc1,95,35,–,–
O=C(Oc1ccc(Br)cc1)N1CCN2CCC1CC2 [SSR180711],–,158,> 5000,logD [5]: 2.1; Kp at 1 h [6]: 9.1; IC50 [7]: > 3160 nM; CLint scaled at 1 µM [8]: < 6.8 mL/min/kg; solubility [9]: > 65 µg/mL; concentration at 1 h [10]: 5460 ng/g; IC50 [4]: > 6480 nM; concentration at 1 h [11]: 648 ng/mL; inhibition at 10 µM (hERG (KCNH2)): 46%; concentration at 1 h [12]: 774 nM
S=C(Oc1ccccc1)N1CCN2CCC1CC2,749,28,–,–
O=C(Oc1ccc(Br)cc1)N1CCCN2CCC1CC2,383,27,> 10000,–
O=C(Oc1ccc(-c2ccccn2)cc1)N1CCN2CCC1CC2,354,174,–,–
O=C(Oc1ccc(Br)c(Cl)c1)N1CCN2CCC1CC2,33,203,7120,IC50 [4]: 2090 nM
O=C(Oc1ccccc1)N1CCN2CCC1CC2,739,99,1040,–
O=C(Oc1ccccc1Br)N1CCN2CCC1CC2,725,–,–,–
O=C(Oc1ccc(F)cc1)N1CCN2CCC1CC2,537,100,1780,–
O=C(Oc1ccc(-c2ccncc2)cc1)N1CCN2CCC1CC2,207,191,–,–
C[C@@H]1CN(C(=O)Oc2ccc(Br)cc2)CCN1,> 5000,< 0.1,–,–
Cc1cc(OC(=O)N2CCN3CCC2CC3)ccc1Br,50,83,7220,IC50 [4]: 4020 nM
O=C(Oc1ccc(-c2ccccc2)cc1)N1CCN2CCC1CC2,215,111,–,–
O=C(Oc1cccc(-c2ccccc2)c1)N1CCN2CCC1CC2,9,9,–,–
